Data published in ChEMBL document CHEMBL4340580, “Antibacterial and Inhibitory Activities against Nitric Oxide Production of Coumaronochromones and Prenylated Isoflavones from Millettia extensa” (J Nat Prod, 2019).
≈ marks a conversion by molar mass, not a printed value. Calls of active or inactive are those of the source. The calls are words filed in the database; no cut-off is given here.

Assays:
Streptococcus mutans [1] = assay: Antibacterial activity against Streptococcus mutans by CLSI protocol based method; assay type: functional
How it was run: (§1)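 Strains came from the Microbiological Resources Center, Bangkok, Thailand. Antibacterial testing followed Clinical and Laboratory Standards Institute recommendations.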

Shigella flexneri [2] = assay: Antibacterial activity against Shigella flexneri by CLSI protocol based method; assay type: functional; how it was run: as §1
Streptococcus mutans [3] = assay: Antibacterial activity against Streptococcus mutans at >128 ug/ml by CLSI protocol based method; assay type: functional, organism-based; how it was run: as §1
[4] = tested on: Staphylococcus epidermidis; assay: Antibacterial activity against Staphylococcus epidermidis by CLSI protocol based method; assay type: functional; how it was run: as §1
Pseudomonas aeruginosa [5] = assay: Antibacterial activity against Pseudomonas aeruginosa at >128 ug/ml by CLSI protocol based method; assay type: functional, organism-based; how it was run: as §1
Micrococcus luteus [6] = assay: Antibacterial activity against Micrococcus luteus at >128 ug/ml by CLSI protocol based method; assay type: functional, organism-based; how it was run: as §1
RAW264.7 = assay: Inhibition of LPS-induced nitric oxide production in mouse RAW264.7 cells incubated for 24 hrs by Griess reagent based assay; assay type: functional, cell-based
How it was run: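 RAW 264.7 cells were seeded at 5.0 × 10^5 cells/mL and held 24 h at 37 °C, 5% CO2. Medium was discarded and cells were stimulated with 1 μg/mL LPS with or without compound for 24 h at 37 °C. Supernatant was mixed 1:1 with Griess reagent for 10 min at room temperature. Absorbance was read at 570 nm against a sodium nitrite calibration curve, giving IC50.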

Micrococcus luteus [7] = assay: Antibacterial activity against Micrococcus luteus by CLSI protocol based method; assay type: functional; how it was run: as §1
Bacillus cereus [8] = assay: Antibacterial activity against Bacillus cereus at >128 ug/ml by CLSI protocol based method; assay type: functional, organism-based; how it was run: as §1
Staphylococcus aureus = assay: Antibacterial activity against Staphylococcus aureus by CLSI protocol based method; assay type: functional; how it was run: as §1
Pseudomonas aeruginosa [9] = assay: Antibacterial activity against Pseudomonas aeruginosa by CLSI protocol based method; assay type: functional; how it was run: as §1
Escherichia coli [10] = assay: Antibacterial activity against Escherichia coli by CLSI protocol based method; assay type: functional; how it was run: as §1
Escherichia coli [11] = assay: Antibacterial activity against Escherichia coli at >128 ug/ml by CLSI protocol based method; assay type: functional, organism-based; how it was run: as §1
Bacillus cereus [12] = assay: Antibacterial activity against Bacillus cereus by CLSI protocol based method; assay type: functional; how it was run: as §1
[13] = Toxicity in mouse RAW264.7 cells assessed as cell viability at 10 uM by MTT assay; assay type: cell-based; details: read-out: Activity
Shigella flexneri [14] = assay: Antibacterial activity against Shigella flexneri at >128 ug/ml by CLSI protocol based method; assay type: functional, organism-based; how it was run: as §1
[15] = Mus musculus, RAW264.7, 24 h, read-out: IC50

Row | SMILES | MIC (Streptococcus mutans [1]) | MIC (Shigella flexneri [2]) | Activity (Streptococcus mutans [3]) | MIC [4] [µg/mL] | Activity (Pseudomonas aeruginosa [5]) | Activity (Micrococcus luteus [6]) | IC50 (RAW264.7; raw264.7) | MIC (Micrococcus luteus [7]) | Activity (Bacillus cereus [8]) | MIC (Staphylococcus aureus) [µg/mL] | MIC (Pseudomonas aeruginosa [9]) | MIC (Escherichia coli [10]) | Activity (Escherichia coli [11]) | MIC (Bacillus cereus [12]) | viability at 10 µM [13] [%] | IC50 (RAW264.7; [15]) [µM] | Activity (Shigella flexneri [14])
1 | COc1cc(-c2coc3cc4c(c(O)c3c2=O)C=CC(C)(C)O4)c(OC)cc1OCC=C(C)C | inactive | 128 µg/mL (≈ 276 µM) | inactive | 128 (≈ 276 µM) | inactive | inactive | Not Active | inactive | inactive | 128 (≈ 276 µM) | inactive | inactive | inactive | inactive | 60.1 | – | –
2 | CC(C)=CCc1c(O)c(CC=C(C)C)c2occ(-c3ccc(O)c(O)c3)c(=O)c2c1O | 16 µg/mL (≈ 37.9 µM) | 128 µg/mL (≈ 303 µM) | – | 128 (≈ 303 µM) | – | – | – | 16 µg/mL (≈ 37.9 µM) | – | 32 (≈ 75.7 µM) | 128 µg/mL (≈ 303 µM) | 128 µg/mL (≈ 303 µM) | – | 16 µg/mL (≈ 37.9 µM) | 90.2 | 14.3 | –
3 | CC(C)=CCc1c2c(c(O)c3c(=O)c4c(oc5cc(O)ccc54)oc13)C=CC(C)(C)O2 | inactive | 128 µg/mL (≈ 306 µM) | inactive | 128 (≈ 306 µM) | inactive | inactive | Not Active | inactive | – | 128 (≈ 306 µM) | inactive | inactive | inactive | 128 µg/mL (≈ 306 µM) | 79.2 | – | –
4 | COc1c2c(cc3c1C(=O)[C@]1(O)c4ccc(OCC=C(C)C)cc4O[C@@H]1O3)OC(C)(C)C=C2 | 128 µg/mL (≈ 284 µM) | inactive | – | 128 (≈ 284 µM) | inactive | – | Not Active | 64 µg/mL (≈ 142 µM) | – | 32 (≈ 71 µM) | inactive | inactive | inactive | 32 µg/mL (≈ 71 µM) | 64.4 | – | inactive
5 | COc1cc(O)c2c(=O)c(-c3ccc(OCC=C(C)C)cc3)coc2c1 | inactive | inactive | inactive | 128 (≈ 363 µM) | inactive | inactive | Not Active | inactive | inactive | 128 (≈ 363 µM) | inactive | inactive | inactive | inactive | 65.3 | – | inactive
6 | CC(C)=CCC1=C(O)c2c(occ(-c3ccc(O)c(O)c3)c2=O)C(CC=C(C)C)(CC=C(C)C)C1=O | 16 µg/mL (≈ 32.6 µM) | 128 µg/mL (≈ 261 µM) | – | 4 (≈ 8.15 µM) | – | – | – | 2 µg/mL (≈ 4.08 µM) | – | 4 (≈ 8.15 µM) | 128 µg/mL (≈ 261 µM) | 128 µg/mL (≈ 261 µM) | – | 32 µg/mL (≈ 65.2 µM) | – | – | –
7 | C=CC(C)(C)c1cc(-c2coc3cc4c(c(O)c3c2=O)C=CC(C)(C)O4)ccc1O | 128 µg/mL (≈ 316 µM) | 128 µg/mL (≈ 316 µM) | – | 128 (≈ 316 µM) | inactive | – | Not Active | 64 µg/mL (≈ 158 µM) | – | 64 (≈ 158 µM) | inactive | inactive | inactive | 64 µg/mL (≈ 158 µM) | 61.1 | – | –
8 | CN[C@H](CC(C)C)C(=O)N[C@H]1C(=O)N[C@@H](CC(N)=O)C(=O)N[C@H]2C(=O)N[C@H]3C(=O)N[C@H](C(=O)N[C@H](C(=O)O)c4cc(O)cc(O)c4-c4cc3ccc4O)[C@H](O)c3ccc(c(Cl)c3)Oc3cc2cc(c3O[C@@H]2O[C@H](CO)[C@@H](O)[C@H](O)[C@H]2O[C@H]2C[C@](C)(N)[C@H](O)[C@H](C)O2)Oc2ccc(cc2Cl)[C@H]1O [VANCOMYCIN] | 0.25 µg/mL (≈ 0.173 µM) | – | – | 0.25 (≈ 0.173 µM) | – | – | – | 0.25 µg/mL (≈ 0.173 µM) | – | 0.25 (≈ 0.173 µM) | – | – | – | 0.125 µg/mL (≈ 0.0863 µM) | – | – | –
9 | COc1ccc2c(c1)c(CC(=O)O)c(C)n2C(=O)c1ccc(Cl)cc1 [INDOMETHACIN] | – | – | – | – | – | – | – | – | – | – | – | – | – | – | – | 62.9 | –
10 | CC(C)=CCOc1ccc2c(c1)O[C@@H]1Oc3cc4c(c(O)c3C(=O)[C@]21O)C=CC(C)(C)O4 | 128 µg/mL (≈ 293 µM) | inactive | – | 128 (≈ 293 µM) | inactive | – | Not Active | 64 µg/mL (≈ 147 µM) | – | 32 (≈ 73.3 µM) | inactive | inactive | inactive | 32 µg/mL (≈ 73.3 µM) | 65.3 | – | inactive
